Drawing on ChEMBL document CHEMBL4411342, “Pyrrolomycins as antimicrobial agents. Microwave-assisted organic synthesis and insights into their antimicrobial mechanism of action” (Bioorg Med Chem, 2019), this text covers IC50, inhibition and fold change (FC) for 6 compounds.

For one assay, the target named is T1, Sortase A (Staphylococcus aureus, UniProt Q9S446).
T1 sequence (Q9S446 whole entry): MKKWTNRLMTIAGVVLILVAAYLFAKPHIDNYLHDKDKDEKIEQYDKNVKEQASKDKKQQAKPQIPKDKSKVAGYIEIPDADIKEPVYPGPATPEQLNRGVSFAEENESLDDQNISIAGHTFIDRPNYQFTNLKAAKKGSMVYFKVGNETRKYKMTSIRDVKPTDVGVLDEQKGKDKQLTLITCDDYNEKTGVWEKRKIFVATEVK
The experiment in a line: Inhibition of Staphylococcus aureus SrtA using dabcyl-QALPETGEE-edans as substrate preincubated for 1 hr followed by substrate addition and measured at 1 min interval for 1 hr by fluorescence assay. The method, boiled down:
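Recombinant S. aureus SrtA (10 µM) preincubated 1 h at 37 °C in 50 mM Tris-HCl, 5 mM CaCl2, 150 mM NaCl, pH 7.5 with increasing inhibitor levels; FRET peptide added to 50 µM final. Cleavage fluorescence read at ex 350/em 495 nm; progress curves used for IC50. Stocks 10 mM in DMSO; berberine chloride positive control, enzyme-free substrate negative control.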

In assay [1] the test system is Staphylococcus aureus. As to the kind of experiment: Antibiofilm activity against Staphylococcus aureus ATCC 25923 after 24 hrs by crystal violet staining based assay. In kind it is functional, organism-based. The note with it: ATCC 25923, 24 h. The method, boiled down: (§1)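 Overnight TSB + 2% w/v glucose cultures (37 °C, 24 h) diluted to 0.5 McFarland, inoculated into 96-well plates of TSB/2% glucose with compound (100 µg/mL screen, or 100–0.001 µM for IC50). Static 37 °C, 24 h; wells PBS-washed, 0.1% crystal violet 30 min, solubilized in 33% acetic acid, OD 540 nm. % inhibition vs growth control; duplicates, ≥3 independent experiments.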

Another assay deals with Pseudomonas aeruginosa. The experiment in a line: Antibiofilm activity against Pseudomonas aeruginosa ATCC 15442 after 24 hrs by crystal violet staining based assay. In kind it is functional, organism-based. To be noted: ATCC 15442, 24 h. The method in brief:
as §1

Assay [2] relates to Staphylococcus aureus. The experiment in a line: Inhibition of Staphylococcus aureus AtlA assessed as reduction in biofilm formation at 1 uM measured after 24 hrs. The method in brief: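 S. aureus overnight culture (TSB + 2% glucose, 37 °C, 200 rpm) inoculated 1:100 into TSB/2% glucose containing 1 µM compound (from DMSO stock) in 24-well plates. Static incubation at 37 °C for 24 h. Biofilm inhibition is expressed relative to untreated cultures. Untreated and 0.1% DMSO controls. Triplicate cultivations.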

For assay [3], the system named is Staphylococcus aureus. As to the kind of experiment: Inhibition of Staphylococcus aureus AtlA assessed as reduction in enzyme activity at 1 uM measured after 24 hrs y methylene blue staining based zymography relative to control. The method in brief:
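Spent medium from 24 h static S. aureus cultures (1 µM compound; untreated and 0.1% DMSO controls) was centrifuged, and the supernatant was lyophilized and resuspended in Tris-HCl pH 7.4. Proteins were run on 12% SDS-PAGE containing 1 mg/mL Micrococcus lysodeikticus cells. The gel was renatured (Triton X-100 buffer, 37 °C, 16–48 h) and stained with 0.1% methylene blue. Clear bands were quantified by densitometry as lysozyme µg equivalents, in triplicate.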

Some results are limits rather than exact numbers.

Consider `O=C(c1cc(Cl)c(Cl)[nH]1)c1cc(Cl)cc(Cl)c1O`, for which the IC50 came out at 300 µM at Sortase A, 0.92 µM in the assay on Staphylococcus aureus [1] and 236 µM in the assay with Pseudomonas aeruginosa.

Consider `O=C(c1cc(Br)cc(Br)c1O)c1[nH]c(Br)c(Br)c1Br`, for which the inhibition in the assay on Staphylococcus aureus [2] was < 80%. Also, the IC50 on Sortase A was found to be 140 µM; in the assay with Staphylococcus aureus [1] it was 0.0034 µM; with Pseudomonas aeruginosa, 74.8 µM. Further, in the assay with Staphylococcus aureus [3], the fold change (FC) was found to be 2.

For `O=C(c1cc(Br)ccc1O)c1[nH]c(Br)c(Cl)c1Br`, the inhibition in the assay on Staphylococcus aureus [2] is < 80%. The IC50 on Sortase A worked out at 250 µM; with Staphylococcus aureus [1], 0.0087 µM; in the assay with Pseudomonas aeruginosa, 78.9 µM. The fold change (FC) in the assay with Staphylococcus aureus [3] came out at 2.

For `O=C(c1cc(Cl)cc(Cl)c1O)c1[nH]c(Br)c(Br)c1Br`, the IC50 against Sortase A amounted to 130 µM; in the assay with Staphylococcus aureus [1], 20.3 µM; in the assay on Pseudomonas aeruginosa, 106 µM.

On to `O=C(c1cc(Cl)cc(Cl)c1O)c1[nH]c(Cl)c(Cl)c1Br`, for which the values for the IC50 on Sortase A, with Staphylococcus aureus [1] and in the assay on Pseudomonas aeruginosa were 130 µM, 0.1 µM and 170 µM, respectively.

As for `O=C(c1cc(Cl)cc(Cl)c1O)c1[nH]c(Cl)c(Br)c1Cl`, the IC50 against Sortase A worked out at 160 µM; in the assay with Staphylococcus aureus [1], 0.0247 µM; with Pseudomonas aeruginosa, 18.6 µM.

For orientation: IC50 means the concentration needed to halve the response being measured. Low values mean greater potency, high ones weaker potency. A word on the inhibition: it is the drop in the measured response relative to a control, in per cent.
